WT yeast gro inh: growth inhibition of WT strain, primary screen, mitochondrial fusion inhibitor project, WT and mutant strains, chemical genetic. mitochondrial fusion phenotypic screen. inhibition, % at 10 µM. 190,000 tested, 2.1% active. AID 1362, 2008; in the data active = inhibition above about 58%; tested in S. cerevisiae
EBV gp42 inh: Epstein-Barr virus gp42 inhibitors, primary screen, biochemical, uHTS, fluorescence polarization | Glycoprotein 42 (Epstein-Barr virus (strain AG876)), Q1HVG2 | Fluorescence polarization binding assay, mP read-out | inhibition, % (tested at 21.74 µM) | 220,000 tested, 0.42% active; in the data active = inhibition above about 50%
Target sequence (Q1HVG2 whole entry, looked up): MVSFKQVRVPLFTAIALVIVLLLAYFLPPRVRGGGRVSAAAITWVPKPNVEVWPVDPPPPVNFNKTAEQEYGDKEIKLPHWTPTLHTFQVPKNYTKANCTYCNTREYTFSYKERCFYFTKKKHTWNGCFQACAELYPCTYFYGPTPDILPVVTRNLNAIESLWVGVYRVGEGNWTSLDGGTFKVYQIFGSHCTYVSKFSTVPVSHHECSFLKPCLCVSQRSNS
GRIN3A LBD mod: binders of NR3A ligand-binding domain, primary screen, biophysical, differential scanning fluorimetry, uHTS; AID 1259313, 2017; Tm shift relative to glycine control, % at 25 µM; 340,000 tested, 2.5% active; NR3A LBD differential scanning fluorimetry, Tm shift; 0% = protein alone, 100% = glycine-bound protein;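 active = melting temperature shift of at least 10% of the positive control shift, at one fixed dose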
MPTP block: mitochondrial permeability transition pore inhibitors, primary screen, biochemical, isolated mouse mitochondria, absorbance | Ca2+ swelling absorbance, 30 min | inhibition, % at 10 µM | 360,000 tested, 1.4% active | AID 602449, 2012;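 active = inhibition of 50% or more, scaled per plate between neutral and stimulator controls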
CHOP inh: inhibitors of CHOP promoter induction, primary screen, cell-based, unfolded protein response, luciferase reporter; CHO-K1 CHOP-promoter luciferase, tunicamycin-induced, 15-18 h; inhibition, % at 10 µM; 220,000 tested, 3.8% active; AID 2732, 2010;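 active = compounds that reduced the stress-induced luciferase reporter signal by more than about 70% of percent inhibition, limit read from the data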
Tb MetRS inh: T. brucei MetRS inhibitors, primary screen, biochemical, luminescence. methionyl-tRNA synthetase (Trypanosoma brucei brucei). purified T. brucei MetRS, ATP depletion, Kinase-Glo luminescence. inhibition, % at 11.9 µM. 360,000 tested, 0.4% active. AID 624268, 2012;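 active = inhibition above a per-plate cutoff of the control wells' mean inhibition plus 3 SD, cut at about 5.5% in these data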
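Material: T. brucei methionyl-tRNA synthetase, purified; reagent: substrates ATP, L-methionine and bulk Escherichia coli tRNA; dosing: 11.9 µM single point; timing: 15 min plus 2 h at 25 °C; detection: luminescence of leftover ATP; evaluation: % inhibition; control set: DMSO-only wells as low control; replicates: singlicate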
Hits are given with their value; i = inactive; nt = no result given; + = active, no number. In the library only some 6.4% were active in any assay of this set; here they are far more common.

SMILES	WT yeast gro inh	EBV gp42 inh	GRIN3A LBD mod	MPTP block	CHOP inh	Tb MetRS inh
O=C(NCc1ccco1)c1noc2c1CCCCC2	i	i	i	i	i	i
CN(C)S(=O)(=O)c1cccc(N=c2scc(-c3ccc4c(c3)NC(=O)CO4)n2CC2CCCO2)c1 (configuration not stated)	i	i	i	i	i	i
COc1ccccc1COC(=O)CN1C(=O)NC2(CCCCC2C)C1=O (configuration not stated)	nt	nt	i	i	nt	i
CCN1CCCn2c1nc1c2c(=O)n(C)c(=O)n1C	i	i	i	i	i	i
CCC(C)C(NC(N)=O)C(=O)NC1CCC(C)CC1 (configuration not stated)	i	i	nt	nt	i	nt
O=C(NNC(=O)c1cc2ccccc2cc1O)Nc1ccc(F)cc1F	nt	nt	i	i	nt	i
COc1ccc(/C=C/C(=O)OCC(=O)NCCC2=CCCCC2)cc1OC	i	i	i	i	i	i
Cc1cc(S(=O)(=O)Nc2cccc(C(=O)O)c2)c(C)c(S(=O)(=O)c2ccc(Cl)cc2)c1	nt	nt	i	i	nt	i
COc1ccc(N2C(=O)[C@@H]3[C@H](C2=O)[C@H]2c4ccccc4C=CN2[C@@H]3C(C)=O)cc1	i	54	i	i	i	i
N/C(=N\OC(=O)COc1ccc(Br)cc1Cl)c1ccncc1	i	i	i	i	i	i
Cc1cc(C)c2c3c(sc2n1)C(=O)N(C)CC(=O)N3	i	i	i	i	i	i
Fc1cccc(NCCc2c[nH]c3ccccc23)n1	nt	nt	15	i	nt	i
C[C@H](O)Cc1cc2ccccc2c(=O)o1	nt	nt	i	i	nt	i
O=[N+]([O-])c1cccc(/C=C/c2nc[nH]c2[N+](=O)[O-])c1	nt	i	16	i	i	i
[O-][n+]1onc2c1CCc1c-2nn(-c2ccccc2Cl)[n+]1[O-]	i	i	i	i	96.0	i
Cc1ccc(SCC(=O)NC(=O)NC(C)C)c(C)c1	i	i	i	i	i	i
O=C(CCc1ccc(Oc2cc([N+](=O)[O-])cc([N+](=O)[O-])c2)cc1)N1CCCCCC1	66.4	i	i	i	i	i
CSc1cccc(-n2c(C)cc(C(N)=O)c2C)c1	i	i	i	i	i	i
CCOC(=O)c1cc(-c2ccccc2)n(CC(=O)Nc2ccc(OCC)cc2)c1C	i	i	i	i	80	i
COc1cccc(C(O)c2ncc(-c3cccc(C(F)(F)F)c3)[nH]2)c1 (configuration not stated)	nt	nt	nt	i	nt	i
NC(=O)C1CCN(C(=O)C2CC(=O)N(Cc3ccccc3)C2)CC1 (configuration not stated)	nt	nt	i	i	nt	i
Clc1ccccc1-c1ccc(CN2CCN(c3ccccc3)CC2)o1	65.8	i	nt	i	i	i
O=C(CCN1C(=O)c2cccc3cccc(c23)C1=O)N1CCN(c2ccccc2F)CC1	i	i	i	i	i	i
Cc1ccc(Nc2ccc(C(F)(F)F)cc2[N+](=O)[O-])cc1	i	i	11.2	i	i	i
CCOc1ccccc1N1CCN(C(=O)Nc2ccc(Cl)c(Cl)c2)CC1	68	i	nt	nt	i	nt
SMILES	WT yeast gro inh	EBV gp42 inh	GRIN3A LBD mod	MPTP block	CHOP inh	Tb MetRS inh
COc1cccc2c1C(=O)c1c(O)c3c(c(O)c1C2=O)C[C@@](O)(C(C)=O)C[C@@H]3O[C@H]1C[C@H](N)[C@H](O)[C@H](C)O1	67	+	i	i	nt	i
COc1cccc(Nc2ncnc3ccc(Br)cc23)c1	nt	nt	nt	i	nt	i
CC(=O)N/N=C/C1=CCC2CC1C2(C)C (configuration not stated)	i	i	i	i	i	i
COc1ccc(CN=Cc2[nH]c3ccc(Br)c(Cl)c3c2O)cc1	i	i	i	i	i	i
CCOC(=O)c1sc(Nc2nc3c(OC)cccc3s2)cc1C	i	i	22	i	i	i
COc1ccc2c(CCNC(=O)Nc3ccccc3)c[nH]c2c1	i	i	i	i	i	i
Clc1ccc(Nc2ccc(NCc3ccccc3)nn2)cc1	i	i	23.8	i	i	i
Cc1cc(C)cc(Oc2ccccc2/C=N\O)c1	i	i	i	i	72.7	i
O=[N+]([O-])c1ccc(-c2cnc(SCc3ccccc3Cl)[nH]2)cc1	i	i	13.1	i	i	i
Nc1nnc(-c2ccc(Cl)cc2Cl)s1	i	i	12	i	i	i
O=C(NCCc1nc2ccccc2[nH]1)/C(=C/c1ccc2c(c1)OCO2)NC(=O)c1ccccc1Cl	i	i	i	i	i	i
Cc1n[nH]c(C)c1N1C(=O)c2cccc3c(N4CCCCCC4)ccc(c23)C1=O	i	193	i	i	i	i
COc1ccc(C(=O)NCCNc2ccc([N+](=O)[O-])cc2)cc1	i	i	14	i	i	i
CC1=C(C#N)C(=O)N(C2CCS(=O)(=O)C2)C(=O)/C1=C\c1ccco1 (configuration not stated)	nt	124.5	nt	nt	i	nt
Cc1ccccc1-c1nc(CS(=O)CC(=O)NCCc2ccc(Cl)cc2)c(C)o1 (configuration not stated)	nt	nt	489	i	nt	i
CCN(CC)CCN(C(=O)c1ccc(S(=O)(=O)N(C)C2CCCCC2)cc1)c1nc2c(C)cccc2s1	nt	nt	i	i	nt	i
Cc1ccc(CNC(=O)CCCC(=O)O)cc1	i	i	i	i	i	i
O=C(CSc1ncnc2c1oc1ccccc12)Nc1cccc(C(F)(F)F)c1	i	i	i	i	79	i
O=C(Cc1ccc(S(=O)(=O)N2CCCC2)s1)Nc1cccc([N+](=O)[O-])c1	nt	nt	i	i	nt	i
Cc1ccc(C(=O)N2[C@@H]3CN(C)C(=O)[C@@]2(Cc2ccccc2)[C@H]2C(=O)N(Cc4ccccc4)C(=O)[C@@H]32)cc1	nt	nt	16.8	i	nt	i
O=C(NCc1ccco1)c1cccs1	i	i	i	i	76.3	i
COc1ccc(NC(=O)CSc2ncn(-c3ccccc3)n2)cc1Cl	i	i	28	i	i	i
C=CCC(C)(NCc1ccccc1)c1ccccc1 (configuration not stated)	i	i	i	i	i	i
Cc1ccc(S(=O)(=O)Nc2nnc(C3CCCCC3)s2)cc1	nt	nt	i	i	nt	i
Cc1ccc(CNS(=O)(=O)c2c(C)[nH]c(C)c2C(=O)N2CCCC2)cc1	nt	nt	i	i	nt	i

From PubChem BioAssay
